Bioassay records deposited in PubChem BioAssay by several laboratories.
HEK293 NFkB inh – inhibitors of the PMA/ionomycin-induced NF-kB reporter in HEK293 cells; HEK-293 NF-kB luciferase reporter, luminescence; inhibition, % at 3 µM; actives 0.21% (n = 62,000); AID 465;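 active means inhibition above the mean of all tested compounds plus 3 SD, cut at about 40% in these data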
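Timing: 1 h pretreatment, 16 h stimulation, 37 °C; system: HEK-293 cells with stable firefly luciferase reporter driven by four HIV NF-kB elements; doses: 3 µM once, 0.30% DMSO; measured by: luciferase luminescence; control set: DMSO and 10 µM reference inhibitor; repeats: single test; reagent: PMA plus ionomycin mix as NF-kB-activating stimulus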
AP ELISA ortho – orthogonal test for alternative complement pathway inhibitors. Human serum alternative complement pathway, LPS-coated ELISA, C3 deposition; tested in compound mixtures. inhibition, % at 5 µM. actives 0.08% (n = 62,000);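 active means inhibition above 30% in each of the two pooled mixtures holding the compound, so the lower value exceeds 30%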
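Assay system: human serum alternative complement pathway, C3 deposition on LPS-coated wells; Dosing: 5 µM per compound in ten-compound mixtures; Detection: Anti-C3 ELISA, OD 450 nm; Buffer or medium: Mg2+-EGTA GVB++ buffer containing human serum at 1:15 dilution; Timing: 1 h at 37 °C; Replication: two different pools per compound.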
Plk1 PBD FP – blocks phosphopeptide binding to human Plk1 polo box domain; P53350; Plk1 PBD phosphopeptide binding, fluorescence polarization; actives 0.13% (n = 97,000); inhibition, %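 (tested at about 20 µM)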; in the data active means inhibition above about 34%, passing the limit was not always enough
PTK2B oligo ant – blocks oligomerization of human Pyk2 in cells | Q14289 | Q293 cells, Pyk2 FERM NanoBiT luminescence; stronger effect = lower value | z-score (the deposit names both 25 µM and 10 µM) | actives 0.83% (n = 99,000) | AID 1347419;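 active means Z-score of -3 or lower, scaled per plate to the spread of control and sample wells; inactive means z-score above -3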;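 further: negative z-score means lost luminescence so less FERM oligomerization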
Target sequence (Q14289 whole entry, looked up): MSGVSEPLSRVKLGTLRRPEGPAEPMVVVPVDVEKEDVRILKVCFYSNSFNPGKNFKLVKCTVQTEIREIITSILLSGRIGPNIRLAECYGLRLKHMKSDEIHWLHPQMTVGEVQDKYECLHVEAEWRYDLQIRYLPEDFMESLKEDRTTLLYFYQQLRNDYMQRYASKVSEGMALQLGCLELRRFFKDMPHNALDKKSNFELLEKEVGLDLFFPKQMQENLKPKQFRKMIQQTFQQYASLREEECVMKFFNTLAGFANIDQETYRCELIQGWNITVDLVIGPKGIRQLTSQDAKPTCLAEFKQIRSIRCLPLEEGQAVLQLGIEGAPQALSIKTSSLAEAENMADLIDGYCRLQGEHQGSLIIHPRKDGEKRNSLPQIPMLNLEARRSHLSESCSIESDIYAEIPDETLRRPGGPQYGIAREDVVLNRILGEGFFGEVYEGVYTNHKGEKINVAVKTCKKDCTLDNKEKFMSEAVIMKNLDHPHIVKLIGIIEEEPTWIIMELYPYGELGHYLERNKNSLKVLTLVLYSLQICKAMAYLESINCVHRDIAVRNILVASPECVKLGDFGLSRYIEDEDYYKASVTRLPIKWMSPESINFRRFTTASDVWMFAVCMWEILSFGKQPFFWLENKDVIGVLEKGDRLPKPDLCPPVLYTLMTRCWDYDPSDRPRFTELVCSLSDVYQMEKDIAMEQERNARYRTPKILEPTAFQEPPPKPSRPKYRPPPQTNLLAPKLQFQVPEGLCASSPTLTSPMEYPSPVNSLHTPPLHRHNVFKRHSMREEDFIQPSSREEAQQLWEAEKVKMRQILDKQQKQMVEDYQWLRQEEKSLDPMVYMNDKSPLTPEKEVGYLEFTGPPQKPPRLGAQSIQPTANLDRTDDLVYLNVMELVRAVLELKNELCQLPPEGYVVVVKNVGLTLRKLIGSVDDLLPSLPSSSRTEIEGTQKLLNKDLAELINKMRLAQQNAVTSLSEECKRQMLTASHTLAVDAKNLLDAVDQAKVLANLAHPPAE
PLK1 kinase inh – inhibitors of human PLK1 kinase | P53350 | actives 0.53% (n = 97,000) | AID 619 | inhibition, % at 10 µM | recombinant PLK1 kinase, TR-FRET peptide phosphorylation;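 active means inhibition of 50% or more in the single-concentration screen; inactive means inhibition below 50%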
HePTP inhibitor – blocks human HePTP tyrosine phosphatase; P35236; recombinant HePTP phosphatase activity, OD absorbance; inhibition, % at 20 µM; actives 0.64% (n = 110,000); AID 521; in the data active means inhibition above about 50%
Large screens that a line does not name were inactive. Shown are actives, neighbours in structure and some others; about 1.5% of the full set was active somewhere.

CC1=NN(c2cccc(C(=O)O)c2)C(=O)/C1=C\c1ccc(-c2ccc([N+](=O)[O-])cc2)o1	none (no result: HEK293 NFkB inh, AP ELISA ortho, Plk1 PBD FP, PTK2B oligo ant, PLK1 kinase inh)
CCOc1ccc(N2C(=O)CC(NCc3ccc(S(N)(=O)=O)cc3)C2=O)cc1 (centres undefined)	none (no result: HEK293 NFkB inh, AP ELISA ortho, Plk1 PBD FP, PTK2B oligo ant, PLK1 kinase inh)
Cc1oc2cc3c(C(=O)OCCN(C)C)c(C)oc3cc2c1C(=O)OCCN(C)C	HEK293 NFkB inh 77.6 (no result: Plk1 PBD FP, PTK2B oligo ant, PLK1 kinase inh)
CSc1nnc(-c2sc3cc(C(F)(F)F)cnc3c2-c2ccccc2)n1C	PTK2B oligo ant -3.1 (no result: HEK293 NFkB inh, AP ELISA ortho, HePTP inhibitor)
CCCCOC(=O)c1ccc2c(c1)C1C=CCC1C(c1ccc([N+](=O)[O-])cc1)N2 (centres undefined)	none (no result: HEK293 NFkB inh, AP ELISA ortho, Plk1 PBD FP, PTK2B oligo ant, PLK1 kinase inh)
O=C(O)CSCCCN1C(=O)c2cccc3cccc(c23)C1=O	none (no result: HEK293 NFkB inh, AP ELISA ortho, Plk1 PBD FP, PTK2B oligo ant, PLK1 kinase inh)
CCOC(=O)c1c(C)oc2cc3c(C(=O)OCC)c(C)oc3cc12	none (no result: HEK293 NFkB inh, AP ELISA ortho, PTK2B oligo ant, HePTP inhibitor)
COc1cc(C2C(C#N)=C(C)NC3=C2C(=O)c2ccccc23)cc(OC)c1OC (centres undefined)	HEK293 NFkB inh 43.0
COc1c(Br)cc(/C=C2\SC(=S)NC2=O)cc1Br	HePTP inhibitor 103.2 (no result: HEK293 NFkB inh, AP ELISA ortho, Plk1 PBD FP, PTK2B oligo ant, PLK1 kinase inh)
CCOc1ccc(N2C(=O)CC(NCc3ccc(Cl)cc3Cl)C2=O)cc1 (centres undefined)	HePTP inhibitor 104.3 (no result: HEK293 NFkB inh, AP ELISA ortho, Plk1 PBD FP, PTK2B oligo ant, PLK1 kinase inh)
Cc1ccc2nc(NC(=O)c3cccc4ccccc34)sc2c1	none (no result: HEK293 NFkB inh, AP ELISA ortho, Plk1 PBD FP, PTK2B oligo ant, PLK1 kinase inh)
COc1ccc(-c2cnc(SCC(=O)Nc3ccc4c(c3)OCO4)n2Cc2ccco2)cc1	none
CC(=O)Nc1cccc(NC(=O)CSc2ncc(-c3ccc(Cl)cc3)n2Cc2ccco2)c1	PTK2B oligo ant -3.72
CC1=CC(C)(C)Nc2ccc(OC(=O)CN3C(=O)CCC3=O)cc21	HEK293 NFkB inh 40.3 (no result: Plk1 PBD FP, PLK1 kinase inh)
COc1cc(/C=C2/SC(=S)NC2=O)cc(Cl)c1OCc1ccc(Cl)cc1Cl	HePTP inhibitor 101.7 (no result: HEK293 NFkB inh, AP ELISA ortho, Plk1 PBD FP, PTK2B oligo ant, PLK1 kinase inh)
CCN(CC)S(=O)(=O)c1ccc2c3c(cccc13)C(=O)N2	none (no result: Plk1 PBD FP, PTK2B oligo ant, PLK1 kinase inh)
CCOC(=O)c1c(NC(=O)CN2CCCCC2)sc2c1CCC(C=O)=C2Cl	PTK2B oligo ant -3.11 (no result: HEK293 NFkB inh, AP ELISA ortho, HePTP inhibitor)
CC1=CC(C)(C)Nc2ccc(OC(=O)C(C)N3C(=O)c4ccccc4C3=O)cc21 (centres undefined)	none (no result: HEK293 NFkB inh, AP ELISA ortho)
O=S(=O)(c1ccc(Cl)cc1)N1CCN(Cc2cccc3ccccc23)CC1	none (no result: HEK293 NFkB inh, AP ELISA ortho, Plk1 PBD FP, PTK2B oligo ant, PLK1 kinase inh)
COc1cc(/C=C2\SC(=S)NC2=O)cc(Br)c1OC(C)=O	none (no result: HEK293 NFkB inh, AP ELISA ortho, Plk1 PBD FP, PTK2B oligo ant, PLK1 kinase inh)
CC1=NN(c2cccc(C(=O)O)c2)C(=O)/C1=C\c1ccc(-c2ccc(Cl)c(C(=O)O)c2)o1	HePTP inhibitor 100.6 (no result: HEK293 NFkB inh, AP ELISA ortho, Plk1 PBD FP, PTK2B oligo ant, PLK1 kinase inh)
CCN(CC)CCNc1c(N)c(=O)oc2ccccc12	none (no result: HEK293 NFkB inh, AP ELISA ortho, Plk1 PBD FP, PTK2B oligo ant, PLK1 kinase inh)
CC1=CC(C)(C)Nc2ccc(OC(=O)c3ccccc3)cc21	none (no result: HEK293 NFkB inh, AP ELISA ortho, Plk1 PBD FP, PTK2B oligo ant, PLK1 kinase inh)
COc1cc(/C=C2/SC(=S)NC2=O)cc(Cl)c1O	none (no result: HEK293 NFkB inh, AP ELISA ortho, Plk1 PBD FP, PTK2B oligo ant, PLK1 kinase inh)
CC1=CC(C)(C)Nc2ccc(OC(=O)c3ccco3)cc21	HEK293 NFkB inh 45.1
CN(C)/C=C1\N=C(C(c2ccccc2)c2ccccc2)OC1=O	none (no result: HEK293 NFkB inh, AP ELISA ortho, Plk1 PBD FP, PTK2B oligo ant, PLK1 kinase inh)
CCN(c1cccc(C)c1)S(=O)(=O)c1ccc2c3c(cccc13)C(=O)N2	PTK2B oligo ant -3.13 (no result: HEK293 NFkB inh, AP ELISA ortho, HePTP inhibitor)
COCCNC(=O)CS(=O)(=O)Cc1nc(-c2ccc(C)cc2)oc1C	PLK1 kinase inh 67.0 (no result: PTK2B oligo ant)
CC1=NN(c2cccc(C(=O)O)c2)C(=O)/C1=C\c1ccc(-c2cc([N+](=O)[O-])ccc2C)o1	HePTP inhibitor 55.7 (no result: HEK293 NFkB inh, AP ELISA ortho, Plk1 PBD FP, PTK2B oligo ant, PLK1 kinase inh)
Cc1ccc(-c2nc(CS(=O)(=O)CC(=O)NC3CCCCC3C)c(C)o2)cc1 (centres undefined)	PLK1 kinase inh 53.5 (no result: PTK2B oligo ant)
O=C1NC(=S)S/C1=C/c1cc(I)c(O)c(I)c1	HePTP inhibitor 101.0 (no result: HEK293 NFkB inh, AP ELISA ortho, Plk1 PBD FP, PTK2B oligo ant, PLK1 kinase inh)
CCOCCOC(=O)C1=C(C)NC2=C(C(=O)CCC2)C1c1cccc(Cl)c1Cl (centres undefined)	none (no result: HEK293 NFkB inh, AP ELISA ortho, Plk1 PBD FP, PTK2B oligo ant, PLK1 kinase inh)
CCc1ccc2nc(SCC(=O)N3CC(=O)Nc4ccccc43)c(C#N)cc2c1	PTK2B oligo ant -3.37 (no result: HEK293 NFkB inh, AP ELISA ortho, HePTP inhibitor)
CCOC(=O)c1c(N)c(C#N)c(C)n1-c1ccc(Cl)cc1	none (no result: HEK293 NFkB inh, AP ELISA ortho, Plk1 PBD FP, PTK2B oligo ant, PLK1 kinase inh)
O=[N+]([O-])c1cc([N+](=O)[O-])c2oc(-c3ccccc3)c(Br)c2c1O	HePTP inhibitor 104.2 (no result: HEK293 NFkB inh, AP ELISA ortho, Plk1 PBD FP, PTK2B oligo ant, PLK1 kinase inh)
O=C(Nc1ccc2oc(-c3ccccc3F)nc2c1)c1cccc([N+](=O)[O-])c1	HePTP inhibitor 99.2 (no result: HEK293 NFkB inh, AP ELISA ortho, Plk1 PBD FP, PTK2B oligo ant, PLK1 kinase inh)
CCC(C)N1C(=O)/C(=C/c2c(NCCCOC(C)C)nc3c(C)cccn3c2=O)SC1=S (centres undefined)	PTK2B oligo ant -3.11 (no result: HEK293 NFkB inh, AP ELISA ortho, HePTP inhibitor)
CC1=CC(C)(C)Nc2ccc(OC(=O)c3cccnc3)cc21	HEK293 NFkB inh 43.6
CCCN1C(=O)/C(=C/c2c(NCCCOC(C)C)nc3c(C)cccn3c2=O)SC1=S	none (no result: HEK293 NFkB inh, AP ELISA ortho, HePTP inhibitor)
